# Measured values collected from several papers.
# Compare with care: the assays were run in different laboratories.
# Observed: cell growth or viability
Structure (SMILES),cell line,method,tested at,time,measurement,result
Cc1nc(Nc2ccc3c(c2)/C(=C/c2ccccc2C)C(=O)N3)c2ccccc2n1,BEAS-2B,MTT,,,IC50,8740 nM
C=CC(=O)NC1CCN(c2ncc3ncnc(Nc4ccc(Oc5ccc6c(c5)ncn6C)c(C)c4)c3n2)CC1,647-V,,,,EC50,2320 nM
COc1cc2ncnc(Nc3ccc4c(c3)/C(=C/c3ccccc3)C(=O)N4)c2cc1OC,BEAS-2B,MTT,,,IC50,17500 nM
Cn1cc(-n2cnc3c(NCc4nc5cc(Cl)c(Cl)cc5[nH]4)nc(N4CCOCC4)nc32)cn1,MDA-MB-468,,,5 days,EC50,9.21 nM
C[C@@H]1CN(c2ccc(-c3cc(C(=O)NCCOCCOCCOCCOCCOCCOCCNC(=O)/C=C/c4[nH]cc(C(=O)N[C@@H](CC(N)=O)c5ccc(F)c(Cl)c5)c4-c4ccc(Cl)cc4F)ccc3F)cc2NC(=O)c2ccc(F)cc2C(F)(F)F)C[C@H](C)N1C,MV4-11,,4.64 µM,5 days,viability,43.9%
Cc1nc(Nc2ccc3c(c2)CC(=O)N3)c2ccccc2n1,BEAS-2B,MTT,,,IC50,8760 nM
Cc1c(C(=O)O)ccc2c3n(nc12)[C@@H]1[C@H](C3)N(CC2CC2)[C@@]2(C(=O)Nc3cc(Cl)ccc32)[C@H]1c1cccc(Cl)c1F,human Fibroblast,ATP luminescence,,,IC50,12 nM
C[C@@H]1CN(c2ccc(-c3cc(C(=O)NCCOCCOCCOCCOCCNC(=O)Cn4cc(-c5[nH]cc(C(=O)N[C@@H](CC(N)=O)c6ccc(F)c(Cl)c6)c5-c5ccc(Cl)cc5F)cn4)ccc3F)cc2NC(=O)c2c[nH]c(=O)cc2C(F)(F)F)C[C@H](C)N1C,MV4-11,,4.64 µM,5 days,viability,27%
Cc1nc(Nc2ccc3c(c2)/C(=C/c2ccccc2)C(=O)N3C)c2ccccc2n1,BEAS-2B,MTT,,,IC50,20100 nM
Cc1noc2c1-c1ccccc1C(c1ccc(Cl)cc1)=N[C@H]2CC(N)=O,MV4-11,ATP luminescence,,72 h,IC50,412 nM
CC1(C)CCC(CN2CCN(c3ccc(C(=O)NS(=O)(=O)c4ccc(NCC5CCOCC5)c([N+](=O)[O-])c4)c(Oc4cnc5[nH]ccc5c4)c3)CC2)=C(c2ccc(Cl)cc2)C1,MV4-11,ATP luminescence,,48 h,IC50,12 nM
Cc1nc(Nc2ccc3c(c2)C(C)(C)C(=O)N3)c2ccccc2n1,BEAS-2B,MTT,,,IC50,38400 nM
C=CC(=O)N1C[C@@H](n2nc(C#Cc3c(F)cc4c(ncn4C4CC4)c3F)c(C(N)=O)c2NC)C[C@@H]1COC,RBE,MTT,,72 h,IC50,> 1000 nM
CC(C)c1ccccc1[C@@H]1CCCN1C1CC2(CCN(c3ccc(C(=O)NS(=O)(=O)c4ccc(NC[C@H]5CC[C@](C)(O)CC5)c([N+](=O)[O-])c4)c(Oc4cnc5[nH]ccc5c4)c3)CC2)C1,KMS-12-PE,ATP luminescence,,48 h,IC50,0.86 nM
CN1Cc2c(N)cccc2C(=O)N1C1CCC(=O)NC1=O (stereo not drawn),MV4-11,CCK-8,,96 h,IC50,< 330 nM
